# Test results: ChEMBL document CHEMBL1155055, “Novel aminopeptidase N inhibitors derived from 1,3,4-thiadiazole scaffold” (Bioorg Med Chem, 2008)
# Calls of active or inactive are those of the source. The calls are words filed in the database; no cut-off is given here.
# Tests used:
# [1] = biological target: 72 kDa type IV collagenase (Homo sapiens, UniProt P08253); assay: Inhibition of MMP2
# Summary of the method: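 Gelatinase (MMP-2), substrate and inhibitor in 50 mmol/L sodium borate pH 8.5, 30 min at 37 °C; then 0.03% TNBS added, further 20 min incubation; absorbance read at 450 nm.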
# Aminopeptidase N = biological target: T1, Aminopeptidase N (Sus scrofa, UniProt P15145); assay: Inhibition of pig kidney microsomes aminopeptidase N
# T1 sequence (P15145 whole entry): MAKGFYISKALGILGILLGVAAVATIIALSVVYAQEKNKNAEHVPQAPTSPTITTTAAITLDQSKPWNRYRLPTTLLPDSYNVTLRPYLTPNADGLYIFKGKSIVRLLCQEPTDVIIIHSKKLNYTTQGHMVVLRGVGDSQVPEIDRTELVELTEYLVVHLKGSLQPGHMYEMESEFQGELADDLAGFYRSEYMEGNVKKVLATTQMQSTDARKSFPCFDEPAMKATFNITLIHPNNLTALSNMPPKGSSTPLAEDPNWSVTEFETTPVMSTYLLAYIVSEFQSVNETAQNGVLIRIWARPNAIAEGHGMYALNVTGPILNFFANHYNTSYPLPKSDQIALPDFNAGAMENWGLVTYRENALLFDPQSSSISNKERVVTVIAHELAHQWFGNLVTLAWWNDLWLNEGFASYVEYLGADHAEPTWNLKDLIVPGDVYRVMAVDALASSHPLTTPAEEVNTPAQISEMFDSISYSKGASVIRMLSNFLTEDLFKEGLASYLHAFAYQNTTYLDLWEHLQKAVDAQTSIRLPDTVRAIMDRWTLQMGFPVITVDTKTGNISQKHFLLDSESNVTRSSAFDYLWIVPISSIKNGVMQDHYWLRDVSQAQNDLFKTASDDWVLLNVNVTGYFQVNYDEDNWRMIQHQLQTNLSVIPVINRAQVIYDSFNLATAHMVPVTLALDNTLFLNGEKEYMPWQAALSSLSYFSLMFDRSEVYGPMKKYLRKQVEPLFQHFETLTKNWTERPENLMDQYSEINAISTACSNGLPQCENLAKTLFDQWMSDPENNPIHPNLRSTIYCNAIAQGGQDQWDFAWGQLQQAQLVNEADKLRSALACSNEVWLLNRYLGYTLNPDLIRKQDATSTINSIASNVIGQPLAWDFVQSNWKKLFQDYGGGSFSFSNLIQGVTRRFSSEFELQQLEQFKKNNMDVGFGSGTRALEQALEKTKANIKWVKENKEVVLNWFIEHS
SMILES,Activity [1],IC50 (Aminopeptidase N) [µM],IC50 [1] [µM]
COc1ccc(-c2nnc(NC(=O)[C@@H](C)NC(=O)/C=C/c3ccc(O)cc3)s2)cc1,inactive,68.8,
Cc1ccc(-c2nnc(NC(=O)[C@@H](C)NC(=O)/C=C/c3ccccc3)s2)cc1,inactive,206,
COc1ccc(/C=C/C(=O)N[C@H](C)C(=O)Nc2nnc(-c3ccc(OC)cc3)s2)cc1,inactive,78.5,
C[C@@H](NC(=O)/C=C/c1ccc(O)cc1)C(=O)Nc1nnc(-c2ccc(Cl)cc2)s1,inactive,105,
C[C@@H](NC(=O)/C=C/c1ccccc1)C(=O)Nc1nnc(-c2ccc([N+](=O)[O-])cc2)s1,inactive,84.7,
CC(C)C[C@H](NC(=O)[C@@H](O)[C@H](N)Cc1ccccc1)C(=O)O [UBENIMEX],,,9.5
COc1ccc(/C=C/C(=O)N[C@H](C)C(=O)Nc2nnc(-c3ccc([N+](=O)[O-])cc3)s2)cc1,,44.6,297
C[C@@H](NC(=O)/C=C/c1ccc(O)cc1)C(=O)Nc1nnc(-c2ccccc2)s1,inactive,124,
COc1ccc(-c2nnc(NC(=O)[C@@H](C)NC(=O)/C=C/c3ccccc3)s2)cc1,inactive,31.4,
COc1ccc(/C=C/C(=O)N[C@H](C)C(=O)Nc2nnc(-c3ccc(Br)cc3)s2)cc1,inactive,108,
COc1ccc(/C=C/C(=O)N[C@H](C)C(=O)Nc2nnc(-c3ccc(Cl)cc3)s2)cc1,inactive,135,
COc1ccc(/C=C/C(=O)N[C@H](C)C(=O)Nc2nnc(-c3ccc(F)cc3)s2)cc1,inactive,90.7,
C[C@@H](NC(=O)/C=C/c1ccc(O)cc1)C(=O)Nc1nnc(-c2ccc([N+](=O)[O-])cc2)s1,inactive,54.1,
COc1ccc(/C=C/C(=O)N[C@H](C)C(=O)Nc2nnc(-c3ccccc3)s2)cc1,inactive,131,
Cc1ccc(-c2nnc(NC(=O)[C@@H](C)NC(=O)/C=C/c3ccc(O)cc3)s2)cc1,inactive,127,
C[C@@H](NC(=O)/C=C/c1ccc(O)cc1)C(=O)Nc1nnc(-c2ccc(F)cc2)s1,inactive,115,
C[C@@H](NC(=O)/C=C/c1ccc(O)cc1)C(=O)Nc1nnc(-c2ccc(Br)cc2)s1,inactive,35.3,
C[C@@H](NC(=O)/C=C/c1ccccc1)C(=O)Nc1nnc(-c2ccc(F)cc2)s1,inactive,183,
C[C@@H](NC(=O)/C=C/c1ccccc1)C(=O)Nc1nnc(-c2ccccc2)s1,inactive,216,
COc1ccc(/C=C/C(=O)N[C@H](C)C(=O)Nc2nnc(-c3ccc(C)cc3)s2)cc1,inactive,141,
C[C@@H](NC(=O)/C=C/c1ccccc1)C(=O)Nc1nnc(-c2ccc(Br)cc2)s1,inactive,115,
C[C@@H](NC(=O)/C=C/c1ccccc1)C(=O)Nc1nnc(-c2ccc(Cl)cc2)s1,inactive,153,
